Measurements collected from several papers.
Compare with care: the assays were run in different laboratories.

SMILES	assay	system	conditions	solubility
CC(=O)N[C@@H](CC(N)=O)C(=O)N[C@@H](CCCNC(=N)N)C(=O)N[C@@H](CC(C)C)C(=O)N[C@H]1CSSC[C@@H](C(=O)N[C@H](C(N)=O)[C@@H](C)O)NC(=O)[C@H](CCCNC(=N)N)NC(=O)[C@H](Cc2c[nH]cn2)NC(=O)[C@H](Cc2cccc3ccccc23)NC(=O)CNC(=O)[C@H](Cc2c[nH]c3ccccc23)NC(=O)[C@H](CC(=O)O)NC(=O)[C@H](CCC(N)=O)NC(=O)[C@H](Cc2cccc3ccccc23)NC(=O)[C@H](C(C)C)NC1=O	–	PBS	pH 7.4	300 µg/mL
CCCSc1ccc2nc(NC(=O)OC)[nH]c2c1	–	water	24 h	< 1 µg/mL
CC[C@H](C)[C@H](NC(=O)[C@H](CO)NC(=O)[C@H](CCCNC(=N)N)NC(C)=O)C(=O)N[C@H]1CSSC[C@@H](C(=O)N[C@H](C(N)=O)[C@@H](C)O)NC(=O)[C@H](CCCNC(=N)N)NC(=O)[C@H](Cc2c[nH]cn2)NC(=O)[C@H](C)NC(=O)CNC(=O)[C@H](Cc2c[nH]c3ccccc23)NC(=O)[C@H](CC(=O)O)NC(=O)[C@H](CCC(N)=O)NC(=O)[C@H](Cc2ccc3ccccc3c2)NC(=O)[C@H](C(C)C)NC1=O	–	PBS	pH 7.4	2170 µg/mL
COc1cc(C)c2[nH]cc(/C=N/NC(=N)NCCc3cccnc3)c2c1	–	PBS	2 h, pH 7.4	30.1 µM
CCCCCCC#Cc1cncc(-c2nnc(SCc3cc([N+](=O)[O-])cc([N+](=O)[O-])c3)n2C)c1	–	PBS	–	< 1.6 µM
O=C(Nc1ccc(-c2ccc(C(=O)Nc3cccc4cccc(S(=O)(=O)O)c34)cc2)cc1)c1ccc([N+](=O)[O-])cc1	–	water	–	4.7 µg/mL
COc1ccc(NC(=O)N2CCCCN3[C@H](CN(C)C)[C@H](c4ccc(C#Cc5ccccc5)cc4)[C@@H]3C2)cc1	–	aqueous buffer	pH 1	155 µM
CNC(=O)O[C@@H](C)/C=C\C(=O)N[C@H]1CC[C@@H](C/C=C(C)/C=C/[C@@H]2C[C@]3(CO3)CC(C)(C)O2)CC1	HPLC	PBS	–	45 µM
Clc1ccc(CSc2nnc(-c3ccccn3)n2Cc2ccco2)cc1Cl	–	aqueous buffer	pH 6.2	0.29 µg/mL
CC[C@H](C)[C@H](NC(=O)[C@H](CCCNC(=N)N)NC(=O)[C@H](CCC(=O)O)NC(C)=O)C(=O)N[C@H]1CSSC[C@@H](C(=O)N[C@H](C(N)=O)[C@@H](C)O)NC(=O)[C@H](CCCNC(=N)N)NC(=O)[C@H](Cc2c[nH]cn2)NC(=O)[C@H](Cc2cccc3ccccc23)NC(=O)CNC(=O)[C@H](Cc2c[nH]c3ccccc23)NC(=O)[C@H](CC(=O)O)NC(=O)[C@H](CCC(N)=O)NC(=O)[C@H](Cc2cccc3ccccc23)NC(=O)[C@H](C(C)C)NC1=O	–	PBS	pH 7.4	160 µg/mL
O=C(CCCN1CCC2(CC1)C(=O)NCN2c1ccccc1)N(CC1CCCCC1)c1ccccc1	–	PBS	24 h, pH 7.4, 37 °C	626 µM
CC[C@H](C)[C@H](NC(=O)[C@H](CO)NC(=O)[C@H](CCCNC(=N)N)NC(C)=O)C(=O)N[C@H]1CSSC[C@@H](C(=O)N[C@H](C(N)=O)[C@@H](C)O)NC(=O)[C@H](CCCNC(=N)N)NC(=O)[C@H](Cc2cnc[nH]2)NC(=O)[C@H](C)NC(=O)CNC(=O)[C@H](Cc2c[nH]c3ccccc23)NC(=O)[C@H](CC(=O)O)NC(=O)[C@H](CCC(N)=O)NC(=O)[C@H](Cc2ccc(O)cc2)NC(=O)[C@H](C(C)C)NC1=O	–	PBS	pH 7.4	2840 µg/mL
O=C1C=C(N(Cc2ccc(Cl)nc2)CC(F)F)CO1	–	methanol	20 °C	> 250000 µg/mL
